# Data published in publication PMC12009964 (Scientific Reports, 2025).
# Assays:
# Hela cells [1] = test: DAPI staining assay; format: cell-based, human; settings: 5 µM, 24 h, compared to DMSO
# Summary of the method: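 HeLa cells (5 × 10^3) seeded in 24-well plates for 24 h, treated 24 h with test compound (1, 2.5 or 5 µM in methods). Fixed in 4% paraformaldehyde 10 min, washed, stained with 300 nM DAPI 15 min in the dark. Nuclear morphology of apoptotic cells examined by fluorescence microscopy.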
# Hela cells [2] = test: Annexin V/Propidium iodide flow cytometry; format: cell-based, human; settings: 5 µM, 24 h
# Summary of the method: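 Apoptosis assay: HeLa cells (5 × 10^5) seeded in 6-well plates for 24 h, serum-starved 20 h, then exposed to test compound for 24 h (1, 2.5 or 5 µM in methods). Annexin V-FITC/PI kit staining, flow cytometry. Quadrants: lower right early apoptotic, upper right late apoptotic, upper left necrotic. Mean ± SD of three independent experiments.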
# [3] = tested on: AP-1 reporter in HeLa cells; test: ERK5-driven AP-1 reporter assay; format: cell-based, human; settings: 5 µM
# Summary of the method: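 HeLa cells (2 × 10^5 per well, 6-well) transiently lipofected with an AP-1-luc reporter vector carrying six AP-1 response elements. After transfection, cells received 5 µM test compound. AP-1 mRNA measured by RT-PCR (TRIzol RNA, reverse transcription, duplicate real-time reactions), with GAPDH as normaliser and the 2−∆∆Cq method.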
# [4] = tested on: PCNA expression in Hela cells; test: PCNA mRNA expression by quantitative RT-PCR; format: cell-based, human; settings: for inhibition rate of the expression of PCNA: Hela cells, qRT-PCR, 5 μM as printed in abstract; for inhibition at 10 µM: Homo sapiens, HeLa, read-out: Inhibition of PCNA expression
# ERK5 = ERK5 (Homo sapiens, UniProt Q13164); test: Z'-LYTE Kinase Assay, Ser/Thr 4 peptide; format: biochemical; settings: read-out: IC50 against ERK5 (Z'-LYTE kinase assay)
# Sequence of ERK5 (Q13164 2-816): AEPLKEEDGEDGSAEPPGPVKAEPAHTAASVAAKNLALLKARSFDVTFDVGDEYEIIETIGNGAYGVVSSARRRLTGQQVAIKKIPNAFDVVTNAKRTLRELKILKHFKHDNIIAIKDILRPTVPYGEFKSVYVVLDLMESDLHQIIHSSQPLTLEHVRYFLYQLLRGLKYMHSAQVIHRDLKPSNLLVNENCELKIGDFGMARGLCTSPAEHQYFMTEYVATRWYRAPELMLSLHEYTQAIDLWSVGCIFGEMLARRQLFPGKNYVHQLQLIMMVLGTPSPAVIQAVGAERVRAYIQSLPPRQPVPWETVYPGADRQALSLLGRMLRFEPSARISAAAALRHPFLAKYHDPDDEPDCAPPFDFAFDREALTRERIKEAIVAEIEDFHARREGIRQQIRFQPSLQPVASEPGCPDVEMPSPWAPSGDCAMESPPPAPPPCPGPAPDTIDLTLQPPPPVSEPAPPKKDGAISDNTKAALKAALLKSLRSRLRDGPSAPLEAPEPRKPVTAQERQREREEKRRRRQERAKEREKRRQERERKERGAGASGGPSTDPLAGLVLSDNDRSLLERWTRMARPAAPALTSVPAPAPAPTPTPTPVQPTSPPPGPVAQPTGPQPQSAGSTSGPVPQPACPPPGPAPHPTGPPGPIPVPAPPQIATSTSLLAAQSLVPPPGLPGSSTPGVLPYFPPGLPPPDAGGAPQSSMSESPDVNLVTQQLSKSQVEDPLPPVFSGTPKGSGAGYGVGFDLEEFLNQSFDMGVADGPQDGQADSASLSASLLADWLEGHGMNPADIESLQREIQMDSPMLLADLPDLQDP
# Summary of the method: (§1)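 Coupled-enzyme, antibody-free fluorescence kinase assay on HeLa cell lysates (10–100 µg per well). Substrates: Ser/Thr 4 peptide for ERK5, Ser/Thr 3 peptide for ERK1/2. Test compound at 1.25, 2.5, 5 and 10 µM. Coumarin (Ex 400/Em 445 nm) and fluorescein (Ex 400/Em 520 nm) emissions read on a plate reader.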
# ERK1/2 = test: Z'-LYTE Kinase Assay, Ser/Thr 3 peptide; format: biochemical, human; settings: 1.25, 2.5, 5, and 10 µM
# Summary of the method: as §1
IC50 (ERK5) [µM],SMILES,apoptosis by DAPI staining (Hela cells [1]),increase of late apoptotic events compared with DMSO (Hela cells [2]) [%],expression of AP-1 [3],inhibition rate of the expression of PCNA [4] [%],effect on ERK1/2 kinase activity (ERK1/2),inhibition at 10 µM [4] [%]
5.1,"CC(C)CCOc1cc(C[n+]2c(C(C)C)n(CCC(C)C)c3ccccc32)c(OCCC(C)C)c2ccccc12.[Br-] [4e, 3-((1,4-bis(isopentyloxy)naphthalen-2-yl)methyl)−1-isoamyl-2-isopropyl-1H-benzo[d]imidazol-3-ium bromide]",triggered apoptosis,10.8,significantly decreased,61.1,did not inhibit ERK1/2 kinase activity,–
–,"COC(C)c1n(CCC(C)C)c2ccccc2[n+]1Cc1cc(OCCC(C)C)c2ccccc2c1OCCC(C)C (stereo not drawn) [4j, 3-((1,4-Bis(isoamyloxy)naphthalen-2-yl)methyl)−1-isoamyl-2-(1-methoxyethyl)−1H-benzo[d]imidazol-3-ium bromide]",–,–,–,–,–,57.4
9,"Cc1cc2c(cc1C)[n+](Cc1cc(OCCC(C)C)c3ccccc3c1OCCC(C)C)cn2CCC(C)C.[Br-] [4k, 3-((1,4-Bis(isoamyloxy)naphthalen-2-yl)methyl)−1-isoamyl-5,6-dimethyl-1H-benzo[d]imidazol-3-ium bromide]",triggered apoptosis,14,significantly decreased,70.2,did not inhibit ERK1/2 kinase activity,70.2
–,"CC(C)CCOc1cc(C[n+]2cn(CCC(C)C)c3cc(Br)c(Br)cc32)c(OCCC(C)C)c2ccccc12 [4m, 3-((1,4-Bis(isoamyloxy)naphthalen-2-yl)methyl)−5,6-dibromo-1-isoamyl-1H-benzo[d]imidazol-3-ium bromide]",–,–,–,–,–,57
